Experimental data published in ChEMBL document CHEMBL1949667, “Development of small-molecule probes that selectively kill cells induced to express mutant RAS” (Bioorg Med Chem Lett, 2012).
pIC50: −log10 of the molar value. Values after ≈ are worked out from the molar mass of the structure shown. Active and inactive are the calls of the source. The rule behind the calls is not given here.

Legend:
[1] = Cytotoxicity against human BJeH-LT cells after 48 hrs by alamar blue assay; type: cell-based
Procedure, shortened: (§1)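 Cells grown in DMEM/M199 with heat-inactivated FBS at 37°C, 5% CO2, ≤20 passages. Compounds in DMSO diluted into medium, then 2-fold serial dilutions in medium; 1000 cells/well treated for 48 h. Viability read by adding Alamar Blue (50% in growth medium), incubating 16 h, then fluorescence at 544 excitation/590 emission; concentration-response curves generated.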

[2] = Cytotoxicity against human BJeLR cells expressing HRAS G12V mutant after 48 hrs by alamar blue assay; type: functional, cell-based
Procedure, shortened: (§2)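 BJ fibroblast lines: BJeLR (hTERT, SV40 large and small T, HRASV12) and DRD (hTERT, SV40 small T, dominant-negative p53, cyclin D1, mutant CDK4, HRASV12), grown in DMEM/M199/heat-inactivated FBS for ≤20 passages. Compounds were taken from DMSO into medium as 2-fold serial dilutions. 1000 cells/well were exposed for 48 h at 37°C, 5% CO2. Alamar Blue was added for 16 h, then fluorescence read at excitation 544, emission 590.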

[3] = Cytotoxicity against human BJeH cells after 48 hrs by alamar blue assay; type: cell-based
[4] = tested on: BJ; assay: Cytotoxicity against human BJ cells expressing HRAS G12V mutant with alternative oncogenic constructs after 48 hrs by alamar blue assay; type: functional, cell-based; procedure, shortened: as §2
[5] = Aqueous solubility of the compound; type: physicochemical
[6] = Drug degradation in PBS assessed as racemisation after 48 hrs by HPLC/MS analysis; type: physicochemical; conditions: buffer
[7] = Drug degradation in PBS/DMSO assessed as GSH-adduct formation after 1 hr in the presence of GSH and triethylamine; type: physicochemical; conditions: buffer
[8] = tested on: BJeH-LT; assay: Cytotoxicity against human BJeH-LT cells up to 20 ug/ml after 48 hrs by alamar blue assay; type: functional, cell-based; procedure, shortened: as §1
[9] = Selectivity ratio of IC50 for human BJeH-LT cells to IC50 for human BJeLR cells; type: ADME, cell-based; conditions: BJeH-LT cells versus BJeLR cells, read-out: Ratio IC50
[10] = tested on: BJeLR; assay: Cytotoxicity against human BJeLR cells up to 20 ug/ml after 48 hrs by alamar blue assay; type: functional, cell-based; procedure, shortened: as §1
[11] = (§3) Selectivity ratio of IC50 for human BJeH cells to IC50 for human BJeLR cells; type: ADME, cell-based; conditions: BJeH cells versus BJeLR cells, read-out: Ratio IC50
[12] = as §3; type: ADME, cell-based; conditions: BJeH cells versus BJeLR cells, read-out: Ratio IC50; remark: listed apart in the source
[13] = tested on: MEF; assay: Cytotoxicity against MEF expressing K-rasG12D after 48 hrs by CellTiter-Glo assay; type: functional, cell-based; conditions: Mus musculus

| Structure (SMILES) | pIC50 [1] | pIC50 [2] | inhibition [8] | selectivity ratio [9] | inhibition [10] | further results |
| --- | --- | --- | --- | --- | --- | --- |
| COc1ccc(N(C(=O)CCl)C(C(=O)NCCc2ccccc2)c2cccs2)cc1Cl (racemic) | 6.24 | 7.60 | – | – | – | pIC50 [3]: 5.62; pIC50 [4]: 7.47; solubility ([5]; aqueous, read-out: solubility): 16 µM (≈ 7.64 µg/mL); Drug degradation [6]: Not Active; Drug degradation [7]: Active |
| Cc1onc(C(=O)NCCNC(c2ccccc2)c2ccccc2)c1[N+](=O)[O-] | – | 4.67 | inactive | – | – | – |
| COc1ccc(C(c2ccc(OC)cc2)N2CCN(C(=O)c3noc(C)c3[N+](=O)[O-])CC2)cc1 | 5.27 | 5.80 | – | 3.4 | – | – |
| COc1ccc(N(C(=O)CCl)C(C(=O)NCS(=O)(=O)c2ccc(C)cc2)c2cccs2)cc1Cl (racemic) | 6.68 | 7.05 | – | – | – | solubility ([5]; aqueous, read-out: solubility): < 1 µM |
| O=C(NCCc1ccccc1)C(c1cccs1)N(C(=O)CCl)c1cccc(Cl)c1 (racemic) | 6.48 | 6.81 | – | 2.1 | – | – |
| COc1ccc(N(C(=O)CCl)C(C(=O)NCn2nnc3ccccc32)c2cccs2)cc1Cl (racemic) | 6.62 | 6.99 | – | – | – | – |
| COc1ccc(N(C(=O)CCl)C(C(=O)NCCc2ccccc2)c2cccs2)cc1 (racemic) | 5.77 | 6.66 | – | 7.8 | – | – |
| Cc1onc(C(=O)N2CCCN(C(c3ccccc3)c3ccccc3)CC2)c1[N+](=O)[O-] | 5.55 | 6.11 | – | 3.6 | – | – |
| COc1cccc(N(C(=O)CCl)C(C(=O)NCCc2ccccc2)c2cccs2)c1 (racemic) | 5.62 | 6.77 | – | 14 | – | – |
| Cn1ncc([N+](=O)[O-])c1C(=O)N1CCN(C(c2ccccc2)c2ccccc2)CC1 | – | – | inactive | – | inactive | – |
| Cc1onc(C(=O)NCc2ccc(F)cc2)c1[N+](=O)[O-] | – | – | inactive | – | inactive | – |
| CCC(=O)N1CCN(C(=O)c2noc(C)c2[N+](=O)[O-])CC1 | – | – | inactive | – | inactive | – |
| Cc1ccc(C(=O)N2CCN(C(c3ccccc3)c3ccccc3)CC2)c([N+](=O)[O-])c1 | – | – | inactive | – | inactive | – |
| Cc1onc(C(=O)N2CCN(C(c3ccccc3)c3ccc(Cl)cc3)CC2)c1[N+](=O)[O-] (racemic) | 6.29 | 6.89 | – | 4 | – | – |
| Cc1onc(C(=O)N2CCN(Cc3ccccc3)CC2)c1[N+](=O)[O-] | – | – | inactive | – | inactive | – |
| COc1ccc(N(C(=O)CCl)C(C)(C)C(=O)NCCc2ccccc2)cc1Cl | 6.90 | 7.24 | – | 2.2 | – | – |
| Cn1cc([N+](=O)[O-])c(C(=O)N2CCN(C(c3ccccc3)c3ccccc3)CC2)n1 | – | – | inactive | – | inactive | – |
| COc1ccc(N(C(=O)CCl)C(C(=O)NCc2ccccc2)c2cccs2)cc1Cl (racemic) | 6.75 | 7.12 | – | 2.4 | – | – |

| Structure (SMILES) | pIC50 [1] | pIC50 [2] | inhibition [8] | selectivity ratio [9] | inhibition [10] | further results |
| --- | --- | --- | --- | --- | --- | --- |
| COc1ccc(N(C(=O)CCl)C(C(=O)NCCc2ccccc2)c2ccc(Cl)s2)cc1Cl (racemic) | 6.88 | 7.21 | – | 2.2 | – | – |
| O=C(c1cc([N+](=O)[O-])ccn1)N1CCN(C(c2ccccc2)c2ccccc2)CC1 | 4.30 | 4.43 | – | 1.33 | – | – |
| COc1ccc(N(C(=O)CCl)C(C(=O)NCCc2ccccc2)c2nc(C)cs2)cc1Cl (racemic) | 4.70 | 5.08 | – | 2.4 | – | – |
| Cc1onc(C(=O)N2CCN(C(c3ccccn3)c3ccccn3)CC2)c1[N+](=O)[O-] | – | – | inactive | – | inactive | solubility ([5]; buffer): > 500 µM |
| COc1ccc(N(C(=O)CCl)C(C(=O)NCCc2ccccc2)C2CCCCC2)cc1Cl (racemic) | 5.93 | 6.30 | – | 2.3 | – | – |
| Cc1onc(C(=O)N2CCN(C(c3ccc(F)cc3)c3ccc(F)cc3)CC2)c1[N+](=O)[O-] | 6.12 | 6.74 | – | 4.1 | – | – |
| Cc1onc(C(=O)N2CCN(C(c3ccncc3)c3ccncc3)CC2)c1[N+](=O)[O-] | – | – | inactive | – | inactive | solubility ([5]; buffer): > 500 µM |
| Cc1onc(C(=O)N2CCN(C(c3ccc(Cl)cc3)c3ccc(Cl)cc3)CC2)c1[N+](=O)[O-] | 6.57 | 7.15 | – | 3.9 | – | selectivity ratio [11]: 4; selectivity ratio [12]: 4; pIC50 [3]: 6.20; pIC50 [4]: 6.97 |
| COc1ccc(N(C(=O)CCl)C(C(=O)NCCc2ccccc2)C(C)C)cc1Cl (racemic) | 5.89 | 6.05 | – | 1.5 | – | – |
| C[C@H](CN1CCCC1)C(=O)c1ccc(C(F)(F)F)cc1 [LANPERISONE] | – | – | – | – | – | pIC50 [13]: 5.40 |
| COc1ccccc1N1CCN(C(=O)c2noc(C)c2[N+](=O)[O-])CC1 | – | – | inactive | – | inactive | – |
| COc1ccc(N(C(=O)CCl)C(C(=O)NC2CCCCC2)c2cccs2)cc1Cl (racemic) | 6.57 | 6.95 | – | 2.4 | – | – |
| O=C(c1n[nH]cc1[N+](=O)[O-])N1CCN(C(c2ccccc2)c2ccccc2)CC1 | – | – | inactive | – | inactive | – |
| Cc1onc(C(=O)N2CCN(C(c3ccccc3)c3ccccc3)CC2)c1[N+](=O)[O-] | 5.30 | 5.99 | – | 4.8 | – | – |
| O=C(c1ccc([N+](=O)[O-])o1)N1CCN(C(c2ccccc2)c2ccccc2)CC1 | 4.72 | – | – | – | inactive | – |
| COC(=O)c1ccc(C2c3[nH]c4ccccc4c3C[C@@H](C(=O)OC)N2C(=O)CCl)cc1 (stereo partly specified) | – | 7.00 | – | 8 | – | – |
| COc1ccc(N(CC(=O)NCCc2ccccc2)C(=O)CCl)cc1Cl | 6.27 | 6.64 | – | 2.3 | – | – |
| Cc1onc(C(=O)N2CCOCC2)c1[N+](=O)[O-] | – | – | inactive | – | inactive | – |
